Results: paper PMC5438482 (Journal of Alzheimer's Disease, 2017)

Columns and labels:
[1] = comparison CNS drug; no reference given; cited from earlier work
[2] = test system: MC65 cells; experiment: Cellular ROS assay with CM-H2DCFDA in MC65 cells; assay type: cell-based; conditions: CM-H2DCFDA fluorescence, TC- condition, n = 7-8
In short: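 MC65 cells kept in 1 μg/mL tetracycline were washed extensively and plated at 2.5×10^4 cells/well in serum-free, phenol-red-free Opti-MEM without tetracycline. For ROS, cells were PBS-washed, loaded with CM-H2DCFDA and incubated 40 min. Random fluorescence photomicrographs were taken per condition, and intensity was quantified by image analysis, blinded to investigator.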

[3] = test system: MC65 cells; conditions: cited from earlier work

| SMILES | Log Doct [1] | ROS production of MC65 cells [2] | MC65 cell death [3] |
| --- | --- | --- | --- |
| CN(C)CCC(c1ccc(Cl)cc1)c1ccccn1 (stereo not drawn) [chlorpheniramine] | 1.25 | – | – |
| Cc1c(C)c2c(c(C)c1O)CC[C@@](C)(CCC[C@H](C)CCC[C@H](C)CCCC(C)C)O2 [α-tocopherol] | – | reduced | blocked |
